Legend:
[1] = test system: Wi-38 normal human lung fibroblast cells; test: MTT assay against normal human cell line; assay type: cell-based; conditions: for IC50: Homo sapiens, WI-38, 72 h, read-out: Wi-38 IC50; for Wi-38 IC100: MTT, 72 h, SI calls it EC100, dose at 100% cell viability, mean ± SEM
Method in brief: (§1)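 Cytotoxicity by MTT, run side by side on MCF-7 and MDA-MB231 breast cancer cells and Wi-38 normal human fibroblasts, with doxorubicin as reference. IC50 was determined for each line, and IC100 also on Wi-38. Selectivity indices express selectivity toward each breast cancer line over the normal Wi-38 cells.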

MDA-MB 231 cells = test: MTT assay against human breast cancer cell line MDA-MB 231; assay type: cell-based; conditions: for IC50: Homo sapiens, MDA-MB-231, 72 h, read-out: MDA-MB 231 IC50; for MDA-MB 231 SI (selectivity index): over Wi-38 normal cells
Method in brief: as §1

MCF-7 cells [2] = test: MTT assay against human breast cancer cell line MCF-7; assay type: cell-based; conditions: for IC50: Homo sapiens, MCF7, 72 h, read-out: MCF-7 IC50; for MCF-7 SI (selectivity index): over Wi-38 normal cells; for cytotoxicity compared to doxorubicin: MTT, cell line not given, fits MCF-7 IC50 values; for fold reduction of potency and selectivity relative to 18: MCF-7, bromo replaced by chloro or nitro
Method in brief: as §1

calf thymus DNA (ctDNA) = test: DNA damage by terbium; assay type: biochemical; conditions: 24 h incubation, Tb fluorescence 545 nm
MCF-7 cells [3] = test: MCF-7 cell cycle analysis by flow cytometry; assay type: cell-based, human; conditions: MCF-7, 24 h treatment with IC50
MCF-7 cells [4] = test: Annexin V-FITC/PI double staining apoptosis assay; assay type: cell-based, human; conditions: MCF-7, 24 h treatment with IC50

SMILES | IC50 [1] | Wi-38 IC100 [1] | IC50 (MDA-MB 231 cells) | MDA-MB 231 SI (selectivity index) (MDA-MB 231 cells) | IC50 (MCF-7 cells [2]) | MCF-7 SI (selectivity index) (MCF-7 cells [2]) | LOD (minimum concentration inducing detectable DNA damage) (calf thymus DNA (ctDNA)) | LOQ (calf thymus DNA (ctDNA)) | cytotoxicity compared to doxorubicin (MCF-7 cells [2]) | cell cycle distribution compared to untreated cells (MCF-7 cells [3]) | early apoptosis (MCF-7 cells [4]) | late apoptosis (MCF-7 cells [4]) | total cell death (apoptosis induction) (MCF-7 cells [4]; control 0.73%) | necrotic cells (MCF-7 cells [4]; control 1.34%) | fold reduction of potency and selectivity relative to 18 (MCF-7 cells [2])
Cc1cc(=O)n2c(C)n[nH]c2n1 [Compound 14, 3,7-Dimethyl-1,2,4-triazolo[4,3-a]pyrimidin-5(1H)-one] | 1510 ± 41 nM | 0.206 ± 0.014 µM | 1260 ± 52 nM | 1.200 | 292 ± 10 nM | 5.157 |  |  |  |  |  |  |  |  | 
CC(=O)Nc1c(N)nc(SCC(=O)N/N=C/c2ccc([N+](=O)[O-])cc2)[nH]c1=O [Compound 8, (E)-N-(4-amino-2-((2-(2-(4-nitrobenzylidene)hydrazinyl)-2-oxoethyl)thio)-6-oxo-1,6-dihydropyrimidin-5-yl)acetamide] | 713 ± 44 nM | 0.491 ± 0.084 µM | 583 ± 20 nM | 1.222 | 146 ± 11 nM | 4.883 | 30.03 nM | 100.12 nM | surpassed doxorubicin |  |  |  |  |  | 
CC(=O)Nc1c(N)nc(SCC(=O)N/N=C/c2ccc(Br)cc2)[nH]c1=O [Compound 7, (E)-N-(4-amino-2-((2-(2-(4-bromobenzylidene)hydrazinyl)-2-oxoethyl)thio)-6-oxo-1,6-dihydropyrimidin-5-yl)acetamide] | 408 ± 81 nM | 0.232 ± 0.003 µM | 616 ± 20 nM | 0.662 | 167 ± 40 nM |  |  |  | surpassed doxorubicin |  |  |  |  |  | 
CCOC(=O)CSc1nc(N)c(NC(C)=O)c(=O)[nH]1 [Compound 4, Ethyl 2-((5-Acetamido-4-amino-6-Oxo-1,6-dihydropyrimidin-2-yl)thio)acetate] | 852 ± 11 nM | 0.352 ± 0.012 µM | 840 ± 50 nM | 1.014 | 266 ± 15 nM | 3.203 |  |  |  |  |  |  |  |  | 
CC(=O)Nc1c(N)nc(SCC(=O)NN)[nH]c1=O [Compound 5, N-(4-amino-2-((2-hydrazinyl-2-oxoethyl)thio)-6-oxo-1,6-dihydropyrimidin-5-yl)acetamide] | 801 ± 31 nM | 0.240 ± 0.003 µM | 826 ± 46 nM | 0.969 | 50 ± 8 nM | 16.02 | 10.64 nM | 35.48 nM | surpassed doxorubicin | increased DNA content during S | 29.11% | 17.64% | 46.75% | 5.39% | 
COC(=O)Cn1nc(C)n2c(=O)cc(C)nc12 [Compound 15, Methyl 2-(3,7-dimethyl-5-oxo-1,2,4-triazolo[4,3-a]pyrimidin-1(5H)-yl)acetate] | 1170 ± 22 nM | 0.237 ± 0.017 µM | 1280 ± 56 nM | 0.912 | 617 ± 29 nM | 1.894 |  |  |  |  |  |  |  |  | 
Cc1cc(=O)n2c(C)nn(CC(=O)N/N=C/c3ccccc3O)c2n1 [Compound 21, (E)-N′-(2-hydroxybenzylidene)-2-(3,7-dimethyl-5-oxo-1,2,4-triazolo[4,3-a]pyrimidin-1(5H)-yl)acetohydrazide] | 518 ± 8 nM | 0.269 ± 0.026 µM | 697 ± 24 nM | 0.743 | 52 ± 10 nM | 9.961 |  |  | surpassed doxorubicin |  |  |  |  |  | 
CC(=O)Nc1c(N)nc(S)[nH]c1=O [Compound 3, N-(4-amino-2-mercapto-6-oxo-1,6-dihydropyrimidin-5-yl)acetamide] | 1340 ± 72 nM | 0.103 ± 0.045 µM | 1440 ± 255 nM | 0.930 | 832 ± 48 nM | 1.615 |  |  |  |  |  |  |  |  | 
Cc1cc(=O)n2c(C)nn(CC(=O)N/N=C/c3ccc(Cl)cc3)c2n1 [Compound 17, (E)-N′-(4-chlorobenzylidene)-2-(3,7-dimethyl-5-oxo-1,2,4-triazolo[4,3-a]pyrimidin-1(5H)-yl)acetohydrazide] | 593 ± 24 nM | 0.124 ± 0.034 µM | 632 ± 29 nM | 0.938 | 403 ± 62 nM | 1.471 |  |  |  |  |  |  |  |  | 5 fold
Cc1cc(=O)n2c(C)nn(CC(=O)N/N=C/c3ccc(Br)cc3)c2n1 [Compound 18, (E)-N′-(4-bromobenzylidene)-2-(3,7-dimethyl-5-oxo-1,2,4-triazolo[4,3-a]pyrimidin-1(5H)-yl)acetohydrazide] | 593 ± 5 nM | 0.111 ± 0.005 µM | 559 ± 29 nM | 1.060 | 42 ± 9 nM | 14.119 |  |  | surpassed doxorubicin |  |  |  |  |  | 
Cc1cc(=O)n2c(C)nn(CC(=O)N/N=C/c3ccc([N+](=O)[O-])cc3)c2n1 [Compound 19, (E)-N′-(4-nitrobenzylidene)-2-(3,7-dimethyl-5-oxo-1,2,4-triazolo[4,3-a]pyrimidin-1(5H)-yl)acetohydrazide] | 612 ± 34 nM | 0.329 ± 0.031 µM | 820 ± 90 nM | 0.746 | 201 ± 39 nM | 3.044 |  |  |  |  |  |  |  |  | 10 fold
CC(=O)Nc1c(N)nc(SCC(=O)N/N=C/c2ccccc2O)[nH]c1=O [Compound 10, (E)-N-(4-amino-2-((2-(2-(2-hydroxybenzylidene)hydrazinyl)-2-oxoethyl)thio)-6-oxo-1,6-dihydropyrimidin-5-yl)acetamide] | 501 ± 49 nM | 0.241 ± 0.037 µM | 590 ± 49 nM | 0.849 | 102 ± 1 nM | 4.911 |  |  | surpassed doxorubicin |  |  |  |  |  | 
CC(=O)Nc1c(N)nc(SCC(=O)N/N=C/c2ccc(Cl)cc2)[nH]c1=O [Compound 6, (E)-N-(4-amino-2-((2-(2-(4-chlorobenzylidene)hydrazinyl)-2-oxoethyl)thio)-6-oxo-1,6-dihydropyrimidin-5-yl)acetamide] | 692 ± 64 nM | 0.037 ± 0.007 µM | 681 ± 29 nM | 1.016 | 445 ± 15 nM | 1.555 |  |  |  |  |  |  |  |  | 
COc1ccc(/C=N/NC(=O)CSc2nc(N)c(NC(C)=O)c(=O)[nH]2)cc1 [Compound 9, (E)-N-(4-amino-2-((2-(2-(4-methoxybenzylidene)hydrazinyl)-2-oxoethyl)thio)-6-oxo-1,6-dihydropyrimidin-5-yl)acetamide] | 1050 ± 25 nM | 0.424 ± 0.020 µM | 683 ± 1 nM | 1.531 | 217 ± 16 nM | 4.820 |  |  |  |  |  |  |  |  | 
COc1ccc(/C=N/NC(=O)Cn2nc(C)n3c(=O)cc(C)nc23)cc1 [Compound 20, (E)-N′-(4-methoxybenzylidene)-2-(3,7-dimethyl-5-oxo-1,2,4-triazolo[4,3-a]pyrimidin-1(5H)-yl)acetohydrazide] | 723 ± 20 nM | 0.280 ± 0.037 µM | 856 ± 19 nM | 0.844 | 334 ± 20 nM |  |  |  |  |  |  |  |  |  | 
COc1cccc2c1C(=O)c1c(O)c3c(c(O)c1C2=O)C[C@@](O)(C(=O)CO)C[C@@H]3O[C@H]1C[C@H](N)[C@H](O)[C@H](C)O1 [DOX., doxorubicin, reference compound] | 322 ± 25 nM | 0.119 ± 0.005 µM | 487 ± 18 nM | 0.661 | 198 ± 11 nM | 1.626 | 0.76 nM | 2.56 nM |  |  |  |  |  |  | 
Cc1cc(=O)n2c(C)nn(CC(=O)NN)c2n1 [Compound 16, 2-(3,7-Dimethyl-5-oxo-1,2,4-triazolo[4,3-a]pyrimidin-1(5H)-yl)acetohydrazide] | 978 ± 13 nM | 0.115 ± 0.033 µM | 1128 ± 2 nM | 0.867 | 544 ± 8 nM | 1.797 |  |  |  |  |  |  |  |  | 
